From ChEMBL document CHEMBL5107945, “Synthesis and biological evaluation of bergenin derivatives as new immunosuppressants” (RSC Med Chem, 2021)

Legend:
[1] = Inhibition of ConA-induced proliferation of BALB/c mouse splenocyte at 10 uM incubated for 48 hrs by CCK-8 assay relative to control; format: functional
Outline: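 Male BALB/c mouse splenocytes (6–8 weeks; red cells lysed with 0.84% NH4Cl), 5 × 10^5 cells/well in RPMI-1640 with 10% FBS and pen/strep, were stimulated with 5 μg/mL Con A with or without 10 μM compound for 48 h at 37 °C, 5% CO2. CCK-8 was added for 3 h and OD450 read. Inhibition was calculated against Con A-only wells; means ± SEM, ≥3 independent experiments.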

[2] = Inhibition of ConA-induced proliferation of BALB/c mouse splenocyte incubated for 48 hrs by CCK-8 assay relative to control; format: functional, cell-based
Outline: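 IC50 was measured only for compounds giving over 50% inhibition at 10 μM. Con A (5 μg/mL)-stimulated male BALB/c splenocytes, 5 × 10^5 cells/well in RPMI-1640/10% FBS, were cultured 48 h at 37 °C, 5% CO2. Read-out was CCK-8, 3 h incubation, OD450. IC50 came from at least three independent tests.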

[3] = Cytotoxicity against human Jurkat cells assessed as reduction in cell viability incubated for 48 hrs by CCK-8 assay; format: toxicity, cell-based
Outline: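 Human Jurkat T-leukemia cells in RPMI-1640 with 10% FBS and pen/strep, 2.5 × 10^4 cells/well, were exposed to serially diluted compound at 37 °C for 48 h. Viability was read by CCK-8 (3 h, OD450). IC50 is the concentration reducing viability to 50%.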

[4] = Inhibition of ConA-induced IFN-gamma secretion in BALB/c mouse splenocyte at 10 uM incubated for 48 hrs by ELISA relative to control; format: functional
Outline: (§1)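 Male BALB/c splenocytes, 5 × 10^5 cells/well, were treated with Con A (5 μg/mL) plus compound at 5 or 10 μM for 48 h at 37 °C, 5% CO2. Plates were spun at 4 °C, 1500 rpm, 5 min. Cell-free supernatant IFN-γ or IL-4 was measured by capture-antibody ELISA. Inhibition was calculated against Con A-only wells; means ± SEM, ≥3 independent experiments.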

[5] = Inhibition of ConA-induced IL-4 secretion in BALB/c mouse splenocyte at 10 uM incubated for 48 hrs by ELISA relative to control; format: functional; outline: as §1
[6] = Selectivity index, ratio of IC50 for cytotoxicity against human Jurkat cells to IC50 for inhibition of ConA-induced proliferation of BALB/c mouse splenocyte; format: toxicity, cell-based; details: mouse (splenocytes), ConA-stimulated mouse splenocytes, read-out: Ratio IC50
Outline: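 Ratio of Jurkat IC50 to splenocyte IC50. Jurkat: 2.5 × 10^4 cells/well, serial dilutions, 48 h, 37 °C, CCK-8 viability. Splenocytes: BALB/c cells, 5 × 10^5/well, with 5 μg/mL Con A, 48 h, 37 °C, 5% CO2, CCK-8 read at OD450.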

[7] = Inhibition of ConA-induced proliferation of BALB/c mouse splenocyte at 1 uM incubated for 48 hrs by CCK-8 assay relative to control; format: functional
Outline: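 Positive-control condition: cyclosporine A at 1 μM in the same Con A (5 μg/mL)-stimulated BALB/c splenocyte culture, 5 × 10^5 cells/well, 48 h at 37 °C, 5% CO2. Proliferation was read by CCK-8 (3 h, OD450) against Con A-only wells.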

Row | SMILES | inhibition at 10 µM [1] [%] | IC50 [2] [µM] | IC50 at 48 h [3] [µM] | inhibition at 10 µM [4] [%] | inhibition at 10 µM [5] [%] | selectivity ratio [6] | inhibition at 1 µM [7] [%]
1 | CCCCCOc1cc2c(c(OCCCCC)c1OC)[C@@H]1O[C@H](CO)[C@@H](O)[C@H](O)[C@H]1OC2=O | 5.4 | – | – | – | – | – | –
2 | CCCCCCCOc1cc2c(c(OCCCCCCC)c1OC)[C@@H]1O[C@H](CO)[C@@H](O)[C@H](O)[C@H]1OC2=O | 99 | 7.21 | 4.18 | 102 | 98.6 | – | –
3 | CCCCOc1cc2c(c(OCCCC)c1OC)[C@@H]1O[C@H](CO)[C@@H](O)[C@H](O)[C@H]1OC2=O | -9.27 | – | – | – | – | – | –
4 | CCCCCCCCOc1cc2c(c(OCCCCCCCC)c1OC)[C@@H]1O[C@H](CO)[C@@H](O)[C@H](O)[C@H]1OC2=O | -21.5 | – | – | – | – | – | –
5 | COc1c(OCc2ccccc2)cc2c(c1OCc1ccccc1)[C@@H]1O[C@H](CO)[C@@H](O)[C@H](O)[C@H]1OC2=O | -5.95 | – | – | – | – | – | –
6 | CCCCCCCCCCOc1cc2c(c(OCCCCCCCCCC)c1OC)[C@@H]1O[C@H](CO)[C@@H](O)[C@H](O)[C@H]1OC2=O | 15.4 | – | – | – | – | – | –
7 | COc1c(OCc2ccccc2)cc2c(c1OCc1ccccc1)[C@@H]1O[C@@H]3CO[C@@H](c4ccccc4)O[C@H]3[C@H](NS(C)(=O)=O)[C@H]1OC2=O | 84.9 | 5.39 | 33.1 | 71.1 | 67.5 | 6 | –
8 | COc1c(OCc2ccccc2)cc2c(c1OCc1ccccc1)[C@@H]1O[C@@H]3CO[C@@H](c4ccccc4)O[C@H]3[C@H](N)[C@H]1OC2=O | 72.6 | 8.19 | 39.3 | 48.4 | 8.7 | – | –
9 | COc1c(OCc2ccccc2)cc2c(c1OCc1ccccc1)[C@@H]1O[C@@H]3CO[C@@H](c4ccccc4)O[C@H]3[C@@H](O)[C@H]1OC2=O | 11.2 | – | – | – | – | – | –
10 | COc1c(OCc2ccccc2)cc2c(c1OCc1ccccc1)[C@@H]1O[C@@H]3CO[C@@H](c4ccccc4)O[C@H]3[C@@H](OS(=O)(=O)C(F)(F)F)[C@H]1OC2=O | 75.9 | 8.05 | 44.2 | 68.6 | 63.1 | – | –
11 | CCCCCCCOc1cc2c(c(OCCCCCCC)c1OC)[C@@H]1O[C@H](CO)[C@@H](OCc3ccccc3)[C@H](O)[C@H]1OC2=O | 69.8 | 10.6 | 16.1 | 51.3 | 51.4 | – | –
12 | CCCCCCCOc1cc2c(c(OCCCCCCC)c1OC)[C@@H]1O[C@H](COCc3ccccc3)[C@@H](O)[C@H](O)[C@H]1OC2=O | 99.4 | 7.66 | 10.1 | 99.6 | 95.9 | – | –
13 | CCCCCCCOc1cc2c(c(OCCCCCCC)c1OC)[C@@H]1O[C@@H]3CO[C@@H](c4ccccc4)O[C@H]3[C@H](O)[C@H]1OC2=O | -6.83 | – | – | – | – | – | –
14 | CCCCCCOc1cc2c(c(OCCCCCC)c1OC)[C@@H]1O[C@H](CO)[C@@H](O)[C@H](O)[C@H]1OC2=O | 98.1 | 8.16 | 5.21 | 67.4 | 61.9 | – | –
15 | COc1c(OCc2ccccc2)cc2c(c1OCc1ccccc1)[C@@H]1O[C@@H]3CO[C@@H](c4ccccc4)O[C@H]3[C@H](OS(=O)(=O)C(F)(F)F)[C@H]1OC2=O | -1.62 | – | – | – | – | – | –
16 | COc1c(OCc2ccccc2)cc2c(c1OCc1ccccc1)[C@@H]1O[C@@H]3CO[C@@H](c4ccccc4)O[C@H]3[C@H](N=[N+]=[N-])[C@H]1OC2=O | -2.26 | – | – | – | – | – | –
17 | COc1c(O)cc2c(c1O)[C@@H]1O[C@@H]3CO[C@@H](c4ccccc4)O[C@H]3[C@H](O)[C@H]1OC2=O | -3.78 | – | – | – | – | – | –
18 | COc1c(OCc2ccccc2)cc2c(c1OCc1ccccc1)[C@@H]1O[C@@H]3CO[C@@H](c4ccccc4)O[C@H]3[C@H](O)[C@H]1OC2=O | 91.4 | 3.52 | 21 | 71 | 76.9 | 5.96 | –
19 | COc1c(O)cc2c(c1O)[C@@H]1O[C@H](CO)[C@@H](O)[C@H](O)[C@H]1OC2=O [BERGENIN] | 11.7 | – | – | -6.2 | 18.3 | – | –
20 | C[C@H]1C[C@H]2[C@@H]3CCC4=CC(=O)C=C[C@]4(C)[C@@]3(F)[C@@H](O)C[C@]2(C)[C@@]1(O)C(=O)CO [BETAMETHASONE] | 89.6 | – | – | 99.3 | 96.9 | – | –
21 | C/C=C/C[C@@H](C)[C@@H](O)[C@H]1C(=O)N[C@@H](CC)C(=O)N(C)CC(=O)N(C)[C@@H](CC(C)C)C(=O)N[C@@H](C(C)C)C(=O)N(C)[C@@H](CC(C)C)C(=O)N[C@@H](C)C(=O)N[C@H](C)C(=O)N(C)[C@@H](CC(C)C)C(=O)N(C)[C@@H](CC(C)C)C(=O)N(C)[C@@H](C(C)C)C(=O)N1C [CYCLOSPORINE] | – | – | – | – | – | – | 93.5
